Calls of active or inactive are those of the source. The rule behind the calls is not given here.
Legend:
[1] = system: K562; assay: Cytotoxicity against human K562 cells after 72 hrs by MTT assay; type: functional, cell-based; details: K562, 72 h
[2] = system: HL-60; assay: Cytotoxicity against human HL60 cells after 72 hrs by MTT assay; type: functional, cell-based; details: HL-60, 72 h
[3] = system: Jurkat; assay: Cytotoxicity against human Jurkat cells after 72 hrs by MTT assay; type: functional, cell-based
[4] = system: HeLa; assay: Cytotoxicity against human HeLa cells after 72 hrs by MTT assay; type: functional, cell-based
[5] = Cytotoxicity against human RS4:11 cells after 72 hrs by MTT assay; type: functional, cell-based; details: RS4-11, 72 h
[6] = Cytotoxicity against human SEM cells after 72 hrs by MTT assay; type: functional, cell-based
[7] = system: A549; assay: Cytotoxicity against human A549 cells after 72 hrs by MTT assay; type: functional, cell-based; details: A549, 72 h
[8] = system: PBL; assay: Cytotoxicity against human PBL after 72 hrs by MTT assay; type: cell-based
Procedure, shortened: (§1)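 PBL from healthy donors separated on a density gradient, washed, held at 1.0×10^6 cells/mL in RPMI-1640 with 10% FCS overnight. Non-adherent cells resuspended at 5×10^5 cells/mL. Stimulated cultures received 2.5 µg/mL PHA; resting cultures had none. Compound at several concentrations for 72 h, viability by MTT, IC50 taken. Mean ± SEM of three experiments.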

[9] = system: PBL; assay: Cytotoxicity against PHA-stimulated human PBL after 72 hrs by MTT assay; type: cell-based; procedure, shortened: as §1
[10] = system: Jurkat; assay: Cell cycle arrest in human Jurkat cells assessed as decrease in G1 phase phase after 48 hrs using propidium iodide staining by flow cytometry; type: functional, cell-based
Procedure, shortened: (§2)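 Exponentially growing Jurkat cells, 2.5×10^5, exposed to 1.25–100 µM for 48 h. Cells fixed in ice-cold 70% ethanol, lysed in buffer with RNase A and 0.1% Triton X-100, stained with propidium iodide. Cell-cycle phases read by flow cytometry. Mean ± SEM of three independent experiments; two-sided Student's t test against control.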

[11] = system: Jurkat; assay: Cell cycle arrest in human Jurkat cells assessed as decrease in S phase phase after 48 hrs using propidium iodide staining by flow cytometry; type: functional, cell-based; procedure, shortened: as §2
[12] = system: Jurkat; assay: Cell cycle arrest in human Jurkat cells assessed as accumulation at G2/M phase after 48 hrs using propidium iodide staining by flow cytometry; type: functional, cell-based; procedure, shortened: as §2
[13] = system: Jurkat; assay: Induction of apoptosis in human Jurkat cells assessed as increase in late apoptotic cells after 24 hrs by FITC-conjugated annexin V and propidium iodide staining-based flow cytometry; type: functional, cell-based
Procedure, shortened: (§3)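 Jurkat cells exposed for 24 and 48 h, over a range of 1.25–100 µM, then co-stained with Annexin-V-FITC and propidium iodide. Read by flow cytometry, excitation 488 nm, emission 525 and 585 nm. Quadrants scored as A+/PI− (early apoptotic) and A+/PI+ (late apoptotic), compared with untreated cells. Mean ± SEM of three independent experiments.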

[14] = system: Jurkat; assay: Cell cycle arrest in human Jurkat cells assessed as accumulation at G1 phase at 50 uM after 48 hrs using propidium iodide staining by flow cytometry; type: functional, cell-based; procedure, shortened: as §2
[15] = system: Jurkat; assay: Cell cycle arrest in human Jurkat cells assessed as accumulation at G1 phase after 48 hrs using propidium iodide staining by flow cytometry; type: functional, cell-based; procedure, shortened: as §2
[16] = system: Jurkat; assay: Induction of apoptosis in human Jurkat cells assessed as early apoptotic cells at 50 uM after 48 hrs by FITC-conjugated annexin V and propidium iodide staining-based flow cytometry relative to control; type: functional; procedure, shortened: as §3
[17] = system: Jurkat; assay: Induction of apoptosis in human Jurkat cells assessed as late apoptotic cells at 50 uM after 48 hrs by FITC-conjugated annexin V and propidium iodide staining-based flow cytometry relative to control; type: functional; procedure, shortened: as §3
[18] = system: Jurkat; assay: Induction of apoptosis in human Jurkat cells assessed as necrotic cells at 50 uM after 24 hrs by FITC-conjugated annexin V and propidium iodide staining-based flow cytometry relative to control; type: functional; procedure, shortened: as §3
[19] = system: Jurkat; assay: Induction of apoptosis in human Jurkat cells assessed as viable cells at 50 uM after 48 hrs by FITC-conjugated annexin V and propidium iodide staining-based flow cytometry relative to control; type: functional; details: read-out: Activity; procedure, shortened: as §3
[20] = system: Jurkat; assay: Induction of apoptosis in human Jurkat cells assessed as DNA fragmentation at 25 to 50 uM after 48 hrs by agarose gel electrophoresis; type: functional, cell-based
Procedure, shortened: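 Genomic DNA taken from treated Jurkat cells by salting out after 48 h. 1 µg run on 1.5% agarose in TAE at 50 V for 6 h. Gel stained with ethidium bromide and imaged under UV light.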

[21] = system: Jurkat; assay: Induction of apoptosis in human Jurkat cells assessed as early apoptotic cells at 50 uM after 24 hrs by FITC-conjugated annexin V and propidium iodide staining-based flow cytometry relative to control; type: functional; procedure, shortened: as §3
[22] = system: Jurkat; assay: Induction of apoptosis in human Jurkat cells assessed as necrotic cells at 50 uM after 48 hrs by FITC-conjugated annexin V and propidium iodide staining-based flow cytometry relative to control; type: functional; procedure, shortened: as §3
[23] = system: Jurkat; assay: Induction of apoptosis in human Jurkat cells assessed as viable cells at 50 uM after 24 hrs by FITC-conjugated annexin V and propidium iodide staining-based flow cytometry relative to control; type: functional; details: read-out: Activity; procedure, shortened: as §3
[24] = system: Jurkat; assay: Induction of apoptosis in human Jurkat cells assessed as late apoptotic cells at 50 uM after 24 hrs by FITC-conjugated annexin V and propidium iodide staining-based flow cytometry relative to control; type: functional; procedure, shortened: as §3
[25] = system: Jurkat; assay: Cytotoxicity against human Jurkat cells assessed as cell viability at 50 uM after 48 hrs by MTT assay in presence of 100 uM pan-caspase inhibitor z-VAD; type: functional
Procedure, shortened: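 Jurkat cells exposed to compound for 48 h with or without 100 µM of the pan-caspase inhibitor z-VAD.fmk. Percent viability read by MTT. Mean ± SEM.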

SMILES	IC50 [1]	IC50 [2]	IC50 [3]	IC50 [4]	IC50 [5]	IC50 [6]	IC50 [7]	also measured
COc1ccc(C(=O)O[C@H]2CC(C)=CC[C@@]3(C)CC[C@@](O)(C(C)C)[C@H]23)cc1 [FERUTIDIN]	67.8 µM	20.1 µM	30.5 µM	> 100 µM	17.6 µM	18.2 µM	31.9 µM	–
COc1ccc(C(=O)O[C@@H]2C=C(C)CC[C@]3(O)[C@H](C(C)C)CC(=O)[C@]23C)cc1 [SIOL ANISATE]	> 100 µM	> 100 µM	> 100 µM	> 100 µM	> 100 µM	23.9 µM	> 100 µM	–
CC1=C[C@H](OC(=O)c2ccc(O)cc2)[C@@H]2[C@](C)(CC[C@@]2(O)C(C)C)CC1=O	> 100 µM	82.5 µM	40.5 µM	26.1 µM	28.2 µM	24.4 µM	14.5 µM	–
COc1ccc(C(=O)O[C@H]2CC(C)=C[C@H](O)[C@@]3(C)[C@@H](OC(C)=O)C[C@@](O)(C(C)C)[C@H]23)cc1	48.2 µM	23 µM	5.9 µM	52.9 µM	34.4 µM	18.1 µM	79.6 µM	IC50 [8]: 20.5 µM; IC50 [9]: 27.2 µM; Activity [10]: Active; Activity [11]: Active; Activity [12]: Dose-dependent effect; Activity [13]: Dose-dependent effect
COc1ccc(C(=O)O[C@H]2CC(C)=C[C@@H](OC(C)=O)[C@@]3(C)[C@@H](OC(C)=O)C[C@@](O)(C(C)C)[C@H]23)cc1	> 100 µM	83.5 µM	62.2 µM	> 100 µM	42.9 µM	32.9 µM	> 100 µM	–
C=C1C[C@H](OC(=O)c2ccc(O)cc2)[C@@H]2[C@](C)(CC[C@@]2(O)C(C)C)C[C@@H]1O	> 100 µM	43.4 µM	55 µM	> 100 µM	29 µM	34.7 µM	> 100 µM	–
COc1ccc(C(=O)O[C@H]2CC(C)=C[C@H](OC(C)=O)[C@]3(C)[C@@H]2[C@](O)(C(C)C)C[C@@H]3O)cc1	70.4 µM	14.9 µM	9.1 µM	52.6 µM	26.8 µM	26.5 µM	> 100 µM	Activity [14]: inactive; IC50 [8]: 30.3 µM; IC50 [9]: 33.7 µM; Activity [15]: Active; Activity [13]: Dose-dependent effect
CC1=CC[C@]2(C)[C@@H]([C@@H](OC(=O)c3ccc(O)cc3)C1)[C@](O)(C(C)C)C[C@@H]2O	95 µM	3.5 µM	40.3 µM	56.5 µM	33.4 µM	22.4 µM	83.7 µM	–
COc1ccc(C(=O)O[C@H]2CC(C)=C[C@@H](O)[C@@]3(C)[C@@H](OC(C)=O)C[C@@](O)(C(C)C)[C@H]23)cc1	85.2 µM	24 µM	33.6 µM	> 100 µM	70.4 µM	> 100 µM	> 100 µM	–
COc1ccc(C(=O)OCC2=CC[C@@]3(C)CC[C@]4(C(C)C)O[C@]34CC2)cc1	> 100 µM	> 100 µM	> 100 µM	> 100 µM	60.9 µM	84 µM	> 100 µM	–
COc1ccc(C(=O)O[C@H]2CC(C)=C[C@H](OC(C)=O)[C@@]3(C)[C@@H](OC(C)=O)C[C@@](O)(C(C)C)[C@H]23)cc1	39.6 µM	11.3 µM	3.3 µM	14.5 µM	2.8 µM	15 µM	23.3 µM	Activity [16]: 0.1%; Activity [14]: inactive; Activity [17]: 67.4%; Activity [18]: 16%; viability at 50 µM [19]: 4.7%; IC50 [8]: 6.6 µM; Activity [20]: inactive; IC50 [9]: 9.4 µM; Activity [21]: 5.8%; Activity [22]: 27.8%; viability at 50 µM [23]: 36.5%; Activity [24]: 41.7%; Activity [15]: Active; Activity [25]: 13%; Activity [13]: Dose-dependent effect
COc1ccc(C(=O)O[C@H]2C=C(C)C(=O)C[C@@]3(C)CC[C@@](O)(C(C)C)[C@H]23)cc1	> 100 µM	38.9 µM	40.5 µM	29.7 µM	28.6 µM	28.4 µM	31.8 µM	–
COc1ccc(C(=O)OCC2=CC[C@@]3(C)CCC(C(C)C)=C3CC2)cc1	67 µM	30.7 µM	25.6 µM	> 100 µM	44.1 µM	25.5 µM	> 100 µM	–
C/C=C(\C)C(=O)O[C@H]1C[C@@]2(C)O[C@H]2[C@@H](OC(C)=O)[C@@]2(C)CC[C@@](O)(C(C)C)[C@H]12	> 100 µM	> 100 µM	> 100 µM	> 100 µM	> 100 µM	> 100 µM	> 100 µM	–
